# Results pooled from the literature.
# Compare with care: the assays were run in different laboratories. pIC50, pKd, pKi: −log10 of the molar value.
# DPP4: Dipeptidyl peptidase 4 (DPP4, Homo sapiens, UniProt P27487)
# ENAH: Protein enabled homolog (ENAH, UniProt Q8N8S7)
# SRC: Proto-oncogene tyrosine-protein kinase Src (SRC, Homo sapiens, UniProt P12931)
Structure (SMILES),target,assay,conditions,quantity,result
NC(=S)c1cn(C2OC(CO)C(O)C2O)c2ncnc(N)c12 (stereo not drawn),"Activin receptor type-1 (ACVR1, Homo sapiens, UniProt Q04771)","thermal stability, DSF",,pKd,> 6.00
CC(C)[C@H](N)C(=O)N1CCC[C@H]1C(=O)N[C@H](C(=O)N1CCC[C@H]1C(=O)N[C@@H](Cc1c[nH]c2ccccc12)C(=O)O)C(C)C,DPP4,"enzyme activity, inhibitor, absorbance",pH 8,pIC50,4.04
CC(=O)N[C@@H](Cc1ccccc1Cl)C(=O)N1CCC[C@H]1C(=O)N1CCC[C@H]1C(=O)N1CCC[C@H]1C(=O)N1CCC[C@H]1C(=O)O,ENAH,"binding, fluorescence",,pKd,5.00
CC(=O)P(=O)(O)OCCc1cn([C@H](Cc2ccccc2)C(=O)O)nn1,"1-deoxy-D-xylulose-5-phosphate synthase (dxs, Escherichia coli, UniProt P77488)","enzyme activity, inhibitor",with preincubation,pKi,7.05
CC[C@H]1NC(=O)[C@@H]2CSC(=N2)[C@H](Cc2ccccc2)N(C)C(=O)[C@@H]2CCCN2C(=O)[C@H](C(C)C)N(C)C(=O)[C@H](Cc2ccccc2)OC(=O)[C@H](C)[C@@H](C)NC(=O)[C@@H]([C@@H](C)O)NC(=O)[C@@H](CC(C)C)N(C)C(=O)[C@@H]2CSC1=N2,DPP4,"enzyme activity, inhibitor",,pIC50,3.61
c1ccc(Nc2cccc3ccccc23)cc1,"lush (Drosophila melanogaster, UniProt O02372)",binding,,pKd,6.19
Cn1cc(-c2cccc(N3CCc4c(sc5c4CC(C)(C)C5)C3=O)c2CO)cc(Nc2ccncn2)c1=O,SRC,"enzyme activity, inhibitor, FRET",,pKi,< 5.48
CC(=O)N[C@@H](Cc1ccccc1Cl)C(=O)N1CCC[C@H]1C(=O)N1CCC[C@H]1C(=O)N1CCC[C@H]1C(=O)N1CCC[C@H]1C(=O)N[C@H](C(=O)N[C@@H](CCC(=O)O)C(=O)N[C@@H](CC(=O)O)C(=O)N[C@@H](CCC(=O)O)C(=O)N[C@@H](CC(C)C)C(N)=O)[C@@H](C)O,ENAH,"binding, fluorescence",,pKd,5.90
O=C1C=CC(=O)N1CCCCCCCCCCCCCCCCCCN1CCCCC1,"Acetylcholinesterase (ACHE, Homo sapiens, UniProt P22303)","enzyme activity, inhibitor",,pKi,4.69
CC(C)[C@H](N)C(=O)N1CCC[C@H]1C(=O)N[C@H](C(=O)N1CCC[C@H]1C(=O)N[C@@H](CC(N)=O)C(=O)O)C(C)C,DPP4,"enzyme activity, inhibitor, absorbance",pH 8,pIC50,4.05
CC(=O)N[C@@H](CO)C(=O)N[C@@H](Cc1ccccc1)C(=O)N[C@@H](CCC(=O)O)C(=O)N[C@@H](Cc1ccccc1Cl)C(=O)N1CCC[C@H]1C(=O)N1CCC[C@H]1C(=O)N1CCC[C@H]1C(=O)N1CCC[C@H]1C(=O)N[C@H](C(=O)N[C@@H](CCC(=O)O)C(=O)N[C@@H](CC(=O)O)C(=O)N[C@@H](CCC(=O)O)C(=O)N[C@@H](CC(C)C)C(N)=O)[C@@H](C)O,ENAH,"binding, fluorescence",,pKd,6.10
CC(C)[C@H](N)C(=O)N1CCC[C@H]1C(=O)N[C@H](C(=O)N1CCC[C@H]1C(=O)N[C@@H](CCC(=O)O)C(=O)O)C(C)C,DPP4,"enzyme activity, inhibitor, absorbance",pH 8,pIC50,4.08
Cn1cc(-c2cc(F)cc(N3CCn4c(cc5c4CCCC5)C3=O)c2CO)cc(Nc2ccc(N3CCN(C4COC4)CC3)cn2)c1=O,SRC,"enzyme activity, inhibitor, FRET",,pKi,6.60
CC(C)[C@H](N)C(=O)N1CCC[C@H]1C(=O)N[C@H](C(=O)N1CCC[C@H]1C(=O)N[C@@H](CCCNC(=N)N)C(=O)O)C(C)C,DPP4,"enzyme activity, inhibitor, absorbance",pH 8,pIC50,3.93
CC(=O)N[C@@H](Cc1ccccc1Cl)C(=O)N1CCC[C@H]1C(=O)N1CCC[C@H]1C(=O)N1CCC[C@H]1C(=O)N1CCC[C@H]1C(=O)N[C@H](C(=O)N[C@@H](CCC(=O)O)C(=O)N[C@@H](CC(=O)O)C(=O)N[C@@H](CC(=O)O)C(=O)N[C@@H](CC(C)C)C(N)=O)[C@@H](C)O,ENAH,"binding, fluorescence",,pKd,5.42
